In ChEMBL document CHEMBL3352386, “Development of chiral praziquantel analogues as potential drug candidates with activity to juvenile Schistosoma japonicum” (2014) one finds survival, inhibition and inhibition in vivo data, which are given here for five compounds.

Test [1] has as its system Schistosoma japonicum. In words: Antischistosomal activity against adult Schistosoma japonicum assessed as worm survival at 100 uM after 72 hrs (reference value: 100%). It is filed as functional. In short, it runs like this: (§1)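 Five adult male S. japonicum worms recovered 6 weeks post-infection from female ICR Kunming mice, in duplicate dishes of bicarbonate-buffered DMEM with 20% newborn calf serum, penicillin, streptomycin and amphotericin B. Compound diluted from DMSO stock; DMSO control. Kept at 37 °C, 5% CO2, observed daily by stereomicroscope. Survival% = surviving/total worms × 100.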

Test [2] has as its system Schistosoma japonicum. In words: Antischistosomal activity against adult Schistosoma japonicum assessed as vitality reduction at 50 uM after 48 hrs (reference value: 0%). In kind it is functional.
In test [3] the test system is Schistosoma japonicum. Briefly: Antischistosomal activity against adult Schistosoma japonicum assessed as worm survival at 80 uM after 24 hrs (reference value: 100%). It is filed as functional. In short, it runs like this:
as §1

Test [4] has as its system Schistosoma japonicum. In words: Antischistosomal activity against adult Schistosoma japonicum assessed as worm survival at 50 uM after 48 hrs (reference value: 100%). It is filed as functional. A digest of the protocol:
as §1

The test system of test [5] is Schistosoma japonicum. Briefly: Antischistosomal activity against juvenile Schistosoma japonicum infected in ICR Kunming mouse assessed as worm reduction at 200 mg/kg, po for 5 days beginning on day 14 after infection (reference value: 0%).
The subject of test [6] is Schistosoma japonicum. In words: Antischistosomal activity against adult Schistosoma japonicum assessed as vitality reduction at 100 uM after 48 hrs (reference value: 0%). In kind it is functional.
The test system of test [7] is Schistosoma japonicum. In words: Antischistosomal activity against adult Schistosoma japonicum assessed as vitality reduction at 100 uM after 24 hrs (reference value: 0%). It is filed as functional.
Test [8] concerns Schistosoma japonicum. In words: Antischistosomal activity against juvenile Schistosoma japonicum assessed as vitality reduction at 50 uM after 24 hrs (reference value: 0%). It is filed as functional.
Test [9] deals with Schistosoma japonicum. In words: Antischistosomal activity against juvenile Schistosoma japonicum assessed as vitality reduction at 50 uM after 72 hrs (reference value: 0%). In kind it is functional.
In test [10] the test system is Schistosoma japonicum. In words: Antischistosomal activity against adult Schistosoma japonicum assessed as worm survival at 80 uM after 48 hrs (reference value: 100%). It is filed as functional. In short, it runs like this:
as §1

In test [11] the test system is Schistosoma japonicum. In words: Antischistosomal activity against adult Schistosoma japonicum assessed as worm survival at 50 uM after 24 hrs (reference value: 100%). It is filed as functional. In short, it runs like this:
as §1

For test [12], the system named is Schistosoma japonicum. In words: Antischistosomal activity against adult Schistosoma japonicum assessed as vitality reduction at 50 uM after 72 hrs (reference value: 0%). It is filed as functional.
The test system of test [13] is Schistosoma japonicum. In words: Antischistosomal activity against juvenile Schistosoma japonicum assessed as worm survival at 50 uM after 72 hrs (reference value: 100%). It is filed as functional. In short, it runs like this:
(§2)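 Nine juvenile S. japonicum worms recovered 17 days post-infection from female ICR Kunming mice, in duplicate dishes of bicarbonate-buffered DMEM with 20% newborn calf serum plus penicillin, streptomycin and amphotericin B. Compound diluted from DMSO stock. Held at 37 °C, 5% CO2, with daily stereomicroscope scoring. Survival% = surviving/total worms × 100.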

Test [14] deals with Schistosoma japonicum. Briefly: Antischistosomal activity against adult Schistosoma japonicum assessed as vitality reduction at 100 uM after 72 hrs (reference value: 0%). It is filed as functional.
For test [15], the system named is Schistosoma japonicum. In words: Antischistosomal activity against adult Schistosoma japonicum assessed as worm survival at 100 uM after 48 hrs (reference value: 100%). It is filed as functional. In short, it runs like this: as §1
In test [16] the test system is Schistosoma japonicum. In words: Antischistosomal activity against adult Schistosoma japonicum assessed as worm survival at 80 uM after 72 hrs (reference value: 100%). In kind it is functional. A digest of the protocol: as §1
Test [17] concerns Schistosoma japonicum. In words: Antischistosomal activity against adult Schistosoma japonicum assessed as worm survival at 100 uM after 24 hrs (reference value: 100%). It is filed as functional. A digest of the protocol:
as §1

Test [18] has as its system Schistosoma japonicum. Briefly: Antischistosomal activity against adult Schistosoma japonicum assessed as vitality reduction at 80 uM after 48 hrs (reference value: 0%). In kind it is functional.
The test system of test [19] is Schistosoma japonicum. In words: Antischistosomal activity against adult Schistosoma japonicum assessed as vitality reduction at 80 uM after 24 hrs (reference value: 0%). In kind it is functional.
Test [20] concerns Schistosoma japonicum. In words: Antischistosomal activity against juvenile Schistosoma japonicum assessed as vitality reduction at 50 uM after 48 hrs (reference value: 0%). It is filed as functional.
Test [21] relates to Schistosoma japonicum. Briefly: Antischistosomal activity against juvenile Schistosoma japonicum assessed as worm survival at 50 uM after 24 hrs (reference value: 100%). In kind it is functional. In short, it runs like this:
as §2

Test [22] concerns Schistosoma japonicum. In words: Antischistosomal activity against adult Schistosoma japonicum assessed as worm survival at 50 uM after 72 hrs (reference value: 100%). It is filed as functional. In short, it runs like this: as §1
Test [23] relates to Schistosoma japonicum. In words: Antischistosomal activity against adult Schistosoma japonicum assessed as vitality reduction at 50 uM after 24 hrs (reference value: 0%). In kind it is functional.
Test [24] relates to Schistosoma japonicum. In words: Antischistosomal activity against adult Schistosoma japonicum assessed as vitality reduction at 80 uM after 72 hrs (reference value: 0%). In kind it is functional.
The subject of test [25] is Schistosoma japonicum. In words: Antischistosomal activity against juvenile Schistosoma japonicum assessed as worm survival at 50 uM after 48 hrs (reference value: 100%). It is filed as functional. In short, it runs like this:
as §2

In general, inhibition refers to the relative decrease from the control value, in per cent. By inhibition in vivo is commonly meant the percentage by which the read-out fell short of the control. Regarding `O=C1CCC(C(=O)N2CC(=O)N3CCc4ccccc4[C@@H]3C2)CC1`, the survival at 100 µM with Schistosoma japonicum [1] was found to be 60%; with Schistosoma japonicum [15], 60%; in the test with Schistosoma japonicum [17], 40%. The inhibition at 50 µM came out at 60% in the test with Schistosoma japonicum [2]; 60.5% in the test on Schistosoma japonicum [8]; 66.7% with Schistosoma japonicum [9]; 55.5% in the test with Schistosoma japonicum [12]; 64.2% with Schistosoma japonicum [20]; 73.3% with Schistosoma japonicum [23]. In addition, the survival at 80 µM came out at 60% in the test with Schistosoma japonicum [3], 100% in the test with Schistosoma japonicum [10] and 100% in the test with Schistosoma japonicum [16]. The survival at 50 µM with Schistosoma japonicum [4] was 80%; in the test with Schistosoma japonicum [11] it was 60%; with Schistosoma japonicum [13], 44.1%; in the test with Schistosoma japonicum [21], 51.6%; in the test on Schistosoma japonicum [22], 100%; in the test on Schistosoma japonicum [25], 48.3%. In addition, the inhibition in vivo at 200 mg/kg with Schistosoma japonicum [5] came out at 60%. In addition, the inhibition at 100 µM is 82.2% in the test with Schistosoma japonicum [6], 86.7% in the test on Schistosoma japonicum [7] and 77.8% with Schistosoma japonicum [14]. The inhibition at 80 µM came to 69.3% in the test with Schistosoma japonicum [18], 82% in the test with Schistosoma japonicum [19] and 60% with Schistosoma japonicum [24].

For the compound `O=C1CCC(C(=O)N2CC(=O)N3CCc4ccccc4[C@H]3C2)C1` (stereo partly drawn), the survival at 100 µM in the test with Schistosoma japonicum [1], in the test with Schistosoma japonicum [15] and in the test on Schistosoma japonicum [17] was 100% throughout. Moreover, the inhibition at 50 µM in the test with Schistosoma japonicum [2] was determined as 0%; in the test with Schistosoma japonicum [8] it was 45.7%; in the test on Schistosoma japonicum [9], 53.1%; with Schistosoma japonicum [12], 0%; in the test on Schistosoma japonicum [20], 45.7%; in the test with Schistosoma japonicum [23], 4.5%. In addition, the survival at 50 µM was 100% with Schistosoma japonicum [4]; 100% in the test on Schistosoma japonicum [11]; 85% with Schistosoma japonicum [13]; 100% with Schistosoma japonicum [21]; 100% in the test with Schistosoma japonicum [22]; 100% in the test with Schistosoma japonicum [25]. Also, in the test on Schistosoma japonicum [5], the inhibition in vivo at 200 mg/kg is 24.6%. For the same compound, the inhibition at 100 µM with Schistosoma japonicum [6] is 15.5%; in the test on Schistosoma japonicum [7] it was 16%; in the test with Schistosoma japonicum [14] it was 15.3%.

On to `O=C1CCC(C(=O)N2CC(=O)N3CCc4ccccc4[C@H]3C2)CC1`, for which the survival at 100 µM with Schistosoma japonicum [1], with Schistosoma japonicum [15] and in the test with Schistosoma japonicum [17] was 100% each time. The inhibition at 50 µM with Schistosoma japonicum [2] was 0%; with Schistosoma japonicum [8], 29.6%; in the test on Schistosoma japonicum [9] it was 29.6%; with Schistosoma japonicum [12], 0%; in the test on Schistosoma japonicum [20] it was 29.6%; in the test on Schistosoma japonicum [23], 0%. Further, the survival at 50 µM in the test with Schistosoma japonicum [4] was 100%; in the test on Schistosoma japonicum [11], 100%; in the test with Schistosoma japonicum [13], 88.3%; in the test with Schistosoma japonicum [21], 88.3%; with Schistosoma japonicum [22] it was 100%; in the test with Schistosoma japonicum [25] it was 88.3%. In addition, the inhibition in vivo at 200 mg/kg in the test on Schistosoma japonicum [5] is 18%. The inhibition at 100 µM is 15.3% in the test with Schistosoma japonicum [6], 8.7% in the test with Schistosoma japonicum [7] and 15.5% with Schistosoma japonicum [14].

As to `O=C1CCC(C(=O)N2CC(=O)N3CCc4ccccc4C3C2)CC1` (racemic), the survival at 100 µM in the test on Schistosoma japonicum [1], in the test with Schistosoma japonicum [15] and with Schistosoma japonicum [17] was 100% in each case. Besides, the inhibition at 50 µM in the test with Schistosoma japonicum [2] was determined as 64.5%; in the test on Schistosoma japonicum [8] it was 35.8%; in the test on Schistosoma japonicum [9], 34.6%; with Schistosoma japonicum [12] it was 66.7%; with Schistosoma japonicum [20] it was 34.6%; in the test on Schistosoma japonicum [23], 40%. Also, the survival at 80 µM in the test on Schistosoma japonicum [3], in the test with Schistosoma japonicum [10] and with Schistosoma japonicum [16] was 100% in each case. The survival at 50 µM with Schistosoma japonicum [4] came to 100%; in the test on Schistosoma japonicum [11] it was 100%; with Schistosoma japonicum [13], 69.2%; in the test with Schistosoma japonicum [21], 69.2%; in the test with Schistosoma japonicum [22], 100%; with Schistosoma japonicum [25], 69.2%. Also, the inhibition in vivo at 200 mg/kg in the test with Schistosoma japonicum [5] amounted to 27.7%. Further, the inhibition at 100 µM with Schistosoma japonicum [6] was determined as 60%; in the test on Schistosoma japonicum [7] it was 46.7%; with Schistosoma japonicum [14], 55.3%. Besides, the figures for the inhibition at 80 µM with Schistosoma japonicum [18], in the test on Schistosoma japonicum [19] and in the test with Schistosoma japonicum [24] were 64.5%, 48.9% and 66.7%, respectively.

With `O=C1CCC(C(=O)N2CC(=O)N3CCc4ccccc4C3C2)C1` (racemic), the survival at 100 µM with Schistosoma japonicum [1], with Schistosoma japonicum [15] and with Schistosoma japonicum [17] was 100% throughout. In addition, the inhibition at 50 µM with Schistosoma japonicum [2] stood at 0%; in the test with Schistosoma japonicum [8] it was 55.6%; with Schistosoma japonicum [9], 54.3%; with Schistosoma japonicum [12] it was 0%; in the test on Schistosoma japonicum [20], 55.6%; in the test with Schistosoma japonicum [23], 0%. The survival at 80 µM in the test with Schistosoma japonicum [3], with Schistosoma japonicum [10] and in the test with Schistosoma japonicum [16] was 100% throughout. Moreover, the survival at 50 µM in the test with Schistosoma japonicum [4] was found to be 100%; in the test with Schistosoma japonicum [11] it was 100%; in the test with Schistosoma japonicum [13], 54.2%; in the test on Schistosoma japonicum [21], 54.2%; in the test with Schistosoma japonicum [22], 100%; with Schistosoma japonicum [25] it was 54.2%. Also, the inhibition in vivo at 200 mg/kg with Schistosoma japonicum [5] was found to be 37.4%. Further, the results for the inhibition at 100 µM in the test with Schistosoma japonicum [6], with Schistosoma japonicum [7] and with Schistosoma japonicum [14] were 13.3%, 17.8% and 8.7%, respectively. In addition, the inhibition at 80 µM in the test on Schistosoma japonicum [18] was 13.3%; with Schistosoma japonicum [19], 23.3%; with Schistosoma japonicum [24], 0%.
